High-throughput results from PubChem.
Compounds with a hit are over-represented: about 3% of the library has one in this group of screens.
Casp6 inh – blocks human caspase-6 cleavage activity; inhibition, % at 12.5 µM; purified caspase-6, Z-VEID-R110 cleavage fluorescence; hit rate 0.53% among 350,000;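 active = mean inhibition across replicates at least about 35%, with every replicate also reaching that limit, limit read from the data; inconclusive = only one of the two criteria met; inactive = neither criterion met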
Target sequence (P55212 24-179 limits assumed): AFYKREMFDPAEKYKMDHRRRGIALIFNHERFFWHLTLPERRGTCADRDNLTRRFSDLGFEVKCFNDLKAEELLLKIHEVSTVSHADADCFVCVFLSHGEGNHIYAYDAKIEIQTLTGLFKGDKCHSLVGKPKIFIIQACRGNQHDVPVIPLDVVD
Target sequence (P55212 194-293 limits assumed): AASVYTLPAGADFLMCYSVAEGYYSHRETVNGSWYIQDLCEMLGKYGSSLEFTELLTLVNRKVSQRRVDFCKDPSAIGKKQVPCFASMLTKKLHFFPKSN
Wnt bcat act – activates Wnt/beta-catenin signaling in a reporter cell assay; activation, % at 9.35 µM; hit rate 1.2% among 300,000; activator, plate reader; in the data active = activation above about 30%, passing the limit was not always enough; inconclusive = no clear call, values can overlap the other calls
esBAF inh – blocks esBAF chromatin remodeling in mouse ES cells | Bmi1-luciferase knock-in reporter, 24 h; 100% = twice the neutral-well signal | reporter increase, % at 12.5 µM | hit rate 2% among 350,000; in the data active = activation above about 40%; inconclusive = no clear call, values can overlap the other calls;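 note: a rise in the Bmi1 reporter signal indicates esBAF inhibition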
Xi reactivation – activators of X-chromosome reactivation in mouse fibroblasts; XiGFP mouse fibroblasts, % GFP-positive cells imaging, 3 d; cells co-treated with 5-aza-dC sensitizer; scaled so ellipticine positive control = 100%; activation, % at 7.58 µM; hit rate 0.055% among 360,000;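 active = mean normalized replicate activation at least 10% and every replicate at or above 10%; inconclusive = only one of the two criteria met; inactive = mean below 10% and not all replicates reach 10%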
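System: SV40-immortalized XiGFP fibroblast cells, line 68-5-11 / Incubation: 3-day compound exposure, then 15 min fixation at room temperature / Compound: single concentration per compound, delivered by pin transfer / Buffer or medium: DMEM plus 5-aza-dC sensitizer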
MITF act – increases MITF-driven TRPM1 promoter luciferase signal | activation, % at 12.5 µM | AID 588334 | SK-MEL-5 TRPM1-promoter luciferase, 24 h; % of positive control, neutral wells = 0 | hit rate 0.75% among 300,000;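 active = mean activation of at least 80% with every replicate also reaching 80%; inconclusive = mean reaches 80% but some replicate falls short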
NSD2 HMT inh – inhibitors of human histone methyltransferase NSD2 | O96028 | NSD2 peptide methylation, AlphaScreen, 120 min | inhibition, % at 12.5 µM | hit rate 0.54% among 310,000; in the data active = inhibition above about 50%
Of the large screens only hits and unclear results are named; the others gave an inactive call.

Cc1ccc(-c2csc(C(O)c3ccc(F)cc3)n2)cc1C (centres undefined)	none (no result: MITF act)
CCOc1ccc(N2C(=O)c3ccccc3C2=O)cc1	esBAF inh 43 (no result: Casp6 inh, Wnt bcat act, Xi reactivation)
CCc1ccc(CN(Cc2cccnc2)C(=O)/C=C/c2ccc(OC)cc2)cc1	Casp6 inh 98
OCCc1ccc(NCCc2cccs2)cc1	esBAF inh 54 (no result: MITF act, NSD2 HMT inh)
CC(=O)CCSc1ncnc2sc(-c3ccccc3)cc12	Wnt bcat act 43, esBAF inh 77
Cc1ccc(C)c(NC(=O)CN(C)C(=O)c2cccc(Oc3ccccc3)c2)c1	none
Clc1nc(Nc2ccccc2)nc(Nc2ccccc2)n1	Wnt bcat act 49, esBAF inh inconclusive (no result: Casp6 inh)
Clc1ccc2nc(-c3cccc(Br)c3)c(Cc3ccccc3)n2c1	Wnt bcat act 34, esBAF inh inconclusive (no result: MITF act, NSD2 HMT inh)
C[C@@H]1CCCCO[C@@H](CN(C)C(=O)Nc2ccc(C(F)(F)F)cc2)[C@H](C)CN([C@@H](C)CO)C(=O)c2cc(NC(=O)Nc3ccc(F)cc3)ccc2O1	none (no result: Wnt bcat act, MITF act, NSD2 HMT inh)
COc1ccc(OC)c(CNc2ccc3c(c2)CCC3)c1	esBAF inh 46.5 (no result: MITF act)
O=C(O)CN1C(=O)/C(=C\c2cc(Br)ccc2OCc2ccccc2F)SC1=S	Casp6 inh 38
Cc1ccc(/C=C(\C#N)c2nc3ccccc3[nH]2)s1	esBAF inh 98 (no result: Casp6 inh, Wnt bcat act, Xi reactivation)
Cc1ccc(Nc2nc(COC(=O)C3CC3)cs2)cc1	esBAF inh 49, MITF act inconclusive
CCNC(=O)C[C@@H]1CC[C@@H]2[C@H](COC[C@@H](O)CN2C(=O)Nc2ccc(C(F)(F)F)cc2)O1	none (no result: Wnt bcat act, MITF act, NSD2 HMT inh)
Cc1ccccc1NC(=O)NC1(C(=O)N2CCOCC2)CCCCC1	none
COc1ccc2oc3ccc(OC)cc3c(=O)c2c1	esBAF inh 98 (no result: Casp6 inh, Wnt bcat act, Xi reactivation, MITF act)
Cc1cccc(-n2ncc3c(N4CC(C)CC(C)C4)ncnc32)c1 (centres undefined)	esBAF inh 62, MITF act 89 (no result: NSD2 HMT inh)
COc1cccc(CSc2nc3ccccc3[nH]2)c1	Wnt bcat act 59, esBAF inh 54
Cc1ccc(C(=O)NNC(=O)c2ccc3ccccc3c2)cc1	esBAF inh 67
CCC(=O)Nc1ccc2c(c1)nc(CCNC(=O)c1ccco1)n2C	none
COCc1nc2oc3ccc(C)cc3c(=O)c2cc1C(=O)OC	MITF act 91
CN1N=C(N)c2cn(C3OC(COP(=O)(O)O)C(O)C3O)c3ncnc1c23 (centres undefined)	Casp6 inh 46 (no result: esBAF inh, MITF act)
Cc1ccc(-c2csc(NC(=O)N3CCOCC3)n2)cc1	esBAF inh 83.5
N#Cc1c(NC(=O)c2ccco2)sc2c1CCC2	Casp6 inh 48.1, esBAF inh 53.5, MITF act 90.9
Cc1ccc(OCc2cc(C(=O)N3CCN(C4CCCCC4)CC3)no2)cc1C	esBAF inh 55
O=C(COc1ccc(N2C(=O)c3ccccc3C2=O)cc1)c1ccccc1	none (no result: esBAF inh)
Fc1ccc(OCc2cc(-c3ccccc3)no2)cc1	esBAF inh 56.7, MITF act 100.4
O=C(Nc1ccc2ccccc2c1)c1cccc([N+](=O)[O-])c1	esBAF inh 86, MITF act 98
COCCNC(=O)c1ccc2c(c1)nc(C)n2-c1cccc(Cl)c1	none
O=C(Nc1ccc(F)cc1)Nc1ccc(N2CCOCC2)c2nonc12	MITF act 94 (no result: esBAF inh)
COc1ccccc1-c1cnc2c(c1)C(=O)N([C@H](C)CO)C[C@@H](C)[C@@H](CN(C)C(=O)c1cccnc1)O2	none (no result: Wnt bcat act, MITF act, NSD2 HMT inh)
Cc1ccc(-c2csc(NC(=O)CN3CCOCC3)n2)cc1	none
COCCNC(=O)[C@@H]1[C@@H](CO)[C@@H]2Cn3c(ccc(-c4ccccc4OC)c3=O)[C@@H]2N1C(=O)C1CCC1	none (no result: Wnt bcat act, esBAF inh, MITF act, NSD2 HMT inh)
O=[N+]([O-])c1ccc(Nc2ccccc2)c2nonc12	none
Cc1ccc(-c2cnc3c(c2)C(=O)N([C@H](C)CO)C[C@@H](C)[C@@H](CN(C)C)O3)cc1	none (no result: Wnt bcat act, MITF act, NSD2 HMT inh)
O=C(C[C@H]1CC[C@@H](NC(=O)Nc2ccc3c(c2)OCO3)[C@@H](CO)O1)NCc1ccc(Cl)cc1	none (no result: Wnt bcat act, MITF act, NSD2 HMT inh)
COc1cc(C=C2C(=O)c3ccccc3C2=O)ccc1OCC(=O)N1CCOCC1	none (no result: Casp6 inh, Wnt bcat act, esBAF inh, Xi reactivation, MITF act)
CC(=O)c1c(C)[nH]c(C(=O)COC(=O)C2CC2)c1C	none
C/C(=N\NC(=O)c1ccc2c(c1)OCO2)c1ccc(C(=O)O)s1	none (no result: esBAF inh)
